# According to publication PMC4627693 (Chemistry & biology, 2014):
# Where a SMILES comes first, the peptide text is derived from it. The star is where a group is joined. Biotin = O=C1N[C@H]2[C@H](CS[C@H]2CCCCC(=O)*)N1; AEEA = NCCOCCOCC(=O)O
# What was measured:
# Format in all cases: binding
# c-Src-acrylamide = c-Src-acrylamide (Gallus gallus, UniProt P00523); experiment: Thiol reaction with Src-acrylamide, LC-MS; conditions: 4 μM c-Src-acrylamide (crosslinker 2), 25 minutes, room temperature
# Outline: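 Recombinant c-Src (4 μM final) was pre-labelled with 20 μM crosslinker in PBS pH 8 (0.025% DMSO final) for 15 min without quench. It was then reacted with 2-methylbenzylmercaptan (50 μM-1 mM) or Cys-containing peptide (25-400 μM) to give a dose-response. Products were read by LC-ESI-MS (C4 column, deconvoluted spectra). Data are duplicate points (SEM), from three separate experiments.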
# [1] = test system: c-Src-imine (c-Src-1 complex); experiment: Thiol reaction with Src-imine
# Outline: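 c-Src (4 μM) pre-labelled 15 min with dialdehyde crosslinker (20 μM) in 25 mM HEPES pH 6.5, not quenched. Imine adduct then treated with 2-methylbenzylmercaptan (50 μM–1 mM) or Cys peptide (25–400 μM). Products analysed by ESI LC-MS with deconvolution. Duplicate points, representative of three experiments, error shown as SEM.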
# recombinant c-Src = conditions: crosslinker 2 (20 μM), HCT-15 lysate
# Outline: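 HCT-15 lysate diluted in reaction buffer to 2 mg/mL (500 μL), with MgCl2 and 4 pmol recombinant c-Src added. Crosslinker (20 μM) added for 10 min at room temperature, then biotinylated Cys peptide (5–40 μM final) for 25 min. Urea lysis buffer added, then streptavidin-agarose capture for 1 h at room temperature with shaking. Beads washed in 4M urea and boiled in reducing Laemmli buffer. Anti-Src western blot read by infrared imaging, giving % of a total-c-Src standard. Duplicates; two experiments.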
# c-Src [2] = conditions: peptide 74 μM, 4 μM c-Src, 20 μM crosslinker 2; three hour time course; LC-MS
# Outline: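 c-Src (4 μM) in PBS pH 8 incubated with acrylate crosslinker (20 μM; DMSO 0.025% final) and biotinylated cysteine-containing quasi-substrate peptide (74 μM) over 3 h. Samples quenched with NaBH4 in cold MeOH and analysed by ESI LC-MS on a C4 column with deconvolution. Crosslinked product expressed as % of total c-Src.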
# c-Src [3] = conditions: no adenine mimetic; 20 μM crosslinker, 4 μM c-Src, 25 mM HEPES pH 6.5; NaBH4 quench; LC-MS
molecule,measurement,setting,value
"Cc1ccccc1CS [2-methylbenzylmercaptan, reference compound]",crosslinked product formation with Src-acrylamide adduct,c-Src-acrylamide,much less efficient
same,product formation with c-Src-1 complex (Src-imine),"[1]; at high concentrations (50 μM-1 mM range), 4 μM c-Src-imine, 25 minutes, room temperature, LC-MS",significant product formation
CC[C@H](C)[C@H](NC(=O)COCCOCCNC(=O)COCCOCCNC(=O)CCCC[C@@H]1SC[C@@H]2NC(=O)N[C@@H]21)C(=O)N[C@@H](CS)C(=O)NCC(=O)N[C@@H](CCC(=O)O)C(=O)N[C@@H](Cc1ccccc1)C(=O)N[C@@H](CCCNC(=N)N)C(=O)N[C@@H](CCCNC(=N)N)C(=O)N[C@@H](CCCNC(=N)N)C(N)=O [Cys-Srctide] ({Biotin-AEEA-AEEA}-ICGEFRRR-NH2; C-terminus assumed),crosslinked product formation with Src-acrylamide adduct,c-Src-acrylamide,significant crosslinked product
same,overall yield of the reaction with dialdehyde crosslinker 1,"[1]; dialdehyde-based crosslinker (earlier strategy), LC/MS",below the limit of detection
same,crosslinked product formation with c-Src-1 complex,"[1]; peptide concentrations exceeding 200 μM, 4 μM c-Src-imine, room temperature, LC-MS",no product formation was detected
same,c-Src captured at lowest peptide concentration,"recombinant c-Src; 5 μM peptide, 25 minutes",roughly 1%
same,crosslinked product formation over time course (in words),c-Src [2],proceed to completion
O=Cc1ccsc1C=O [thiophene dialdehyde],product (adduct) formed with c-Src,c-Src [3],almost undetectable
Biotin-ZZRPRTSCF [Cys-Aktide],c-Src captured at lowest peptide concentration (in words),"recombinant c-Src; 5 μM peptide, 25 minutes",not captured at a detectable level
same,percentage of c-Src recovered vs negative control,recombinant c-Src; 40 μM peptide,significantly above the negative control
same,yield of c-Src compared with Cys-Srctide,recombinant c-Src; 25 minutes,less than that of Cys-Srctide
same,crosslinked product formation over time course (in words),c-Src [2],"reacted more slowly than Cys-Srctide, and did not reach completion"
Biotin-ZZRRADDCDDDD [Cys-CK2tide],crosslinked product (percentage of total c-Src),c-Src [2],less than 10%
